{
  "source": "ChEMBL document CHEMBL4266032",
  "about": "“Methylated Polycyclic Polyprenylated Acylphloroglucinol Derivatives from Hypericum ascyron” (2018)",
  "data": [
    {"system": "SK-N-SH", "test": "Neuroprotective activity against glutamate-induced toxicity in human SK-N-SH cells assessed as cell viability at 10 uM pretreated for 4 hrs followed by glutamate challenge measured after 4 hrs by MTT assay (reference value: 67.7 +/- 1.1%)", "format": "functional", "conditions": "read-out: Activity", "units": {"viability at 10 µM": "%"}, "values": [
      {"smiles": "CC(C)=CCC[C@]1(C)[C@@H](CC=C(C)C)C[C@@]2(C)C(=O)[C@]1(C(=O)c1ccccc1)C(=O)C1=C2O[C@@H](C(C)(C)O)C1", "viability at 10 µM": 82.9},
      {"smiles": "Oc1ccc(/C=C/c2cc(O)cc(O)c2)cc1", "note": "[RESVERATROL]", "viability at 10 µM": 82.5},
      {"smiles": "CC(C)=CCC[C@]1(C)[C@@H](CC=C(C)C)C[C@]2(C)C(=O)C3=C(O[C@H](C(C)(C)O)[C@H]3O)[C@@]1(C(=O)c1ccccc1)C2=O", "viability at 10 µM": 78.2},
      {"smiles": "CC(C)=CCC[C@]1(C)[C@@H](CC=C(C)C)C[C@]2(C)C(=O)C3=C(O[C@H](C(C)(C)O)[C@@H]3O)[C@@]1(C(=O)c1ccccc1)C2=O", "viability at 10 µM": 72.2},
      {"smiles": "CC(C)=CCC[C@]1(C)[C@@H](CC=C(C)C)C[C@]2(C)C(=O)C3=C(O[C@@H](C(C)(C)O)C3)[C@@]1(C(=O)c1ccccc1)C2=O", "viability at 10 µM": 71.8}
    ]},
    {"system": "HepG2", "test": "Hepatoprotective activity in human HepG2 cells assessed as inhibition of paracetamol-induced reduction in cell viability at 10 uM pretreated for 1 hr followed by paracetamol addition after 24 hrs by MTT assay relative to control", "format": "functional", "conditions": "not given", "procedure,_shortened": "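HepG2 cells injured with paracetamol; test agents at 10 μM; viability read by MTT and given as % of normal, with protection expressed as % inhibition relative to the paracetamol-only control. Bicyclol at 10 μM served as positive control. Means ± SD, n = 3 (n = 6 for normal and control groups).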", "units": {"inhibition at 10 µM": "%"}, "values": [
      {"smiles": "CC(C)=CCC1=C2O[C@H](C(C)(C)O)CC[C@]3(C)[C@@H](CC=C(C)C)C[C@](C)(C1=O)C(=O)[C@]23C(=O)c1ccccc1", "inhibition at 10 µM": 37.2},
      {"smiles": "CC(C)=CCC[C@]1(C)[C@@H](CC=C(C)C)C[C@]2(C)C(=O)C3=C(O[C@H](C(C)(C)O)[C@H]3O)[C@@]1(C(=O)c1ccccc1)C2=O", "inhibition at 10 µM": 68.1},
      {"smiles": "CC(C)=CCC[C@]1(C)[C@@H](CC=C(C)C)C[C@]2(C)C(=O)C3=C(O[C@@H](C(C)(C)O)[C@H]3O)[C@@]1(C(=O)c1ccccc1)C2=O", "inhibition at 10 µM": 71.4},
      {"smiles": "CC(C)=CC[C@H]1C[C@]2(C)C(=O)C(C(=O)c3ccccc3)=C3O[C@H](C(C)(C)O)CC[C@@]1(C)[C@]3(CC=C(C)C)C2=O", "inhibition at 10 µM": 42.9},
      {"smiles": "COC(=O)c1cc(OC)c2c(c1-c1c(CO)cc(OC)c3c1OCO3)OCO2", "note": "[BICYCLOL]", "inhibition at 10 µM": 52.6},
      {"smiles": "CC(C)=CCC[C@]1(C)[C@@H](CC=C(C)C)C[C@@]2(C)C(=O)[C@]1(C(=O)c1ccccc1)C(=O)C1=C2O[C@H](C(C)(C)O)[C@@H]1O", "inhibition at 10 µM": 30.8}
    ]}
  ]
}
